# Laboratory results taken from ChEMBL document CHEMBL1154310, “Stereoselective synthesis and antimicrobial activity of benzofuran-based (1E)-1-(piperidin-1-yl)-N2-arylamidrazones” (2009).
# Test system: Pseudomonas aeruginosa
# Assay: Ratio of compound to amoxicilline activity against Pseudomonas aeruginosa at 5 mg/ml after 24 to 48 hrs by agar diffusion technique
# Assay type: functional
# Conditions: not given
row,Compound,Ratio
1,Cc1c(C(=O)N/N=C/C=C/c2ccccc2)oc2ccccc12,0
2,CC(=N\NC(=O)c1oc2ccccc2c1C)/C(Cl)=N/Nc1ccc(Br)cc1,0
3,Cc1c(C(=O)N/N=C(/C=C/c2ccccc2)C(=N/Nc2ccc([N+](=O)[O-])cc2)\N2CCCCC2)oc2ccccc12,0
4,CC(=N\NC(=O)c1oc2ccccc2c1C)/C(=N/Nc1ccccc1)N1CCCCC1,0
5,CC(=N\NC(=O)c1oc2ccccc2c1C)/C(Cl)=N/Nc1ccc(C)cc1,0
6,CC(=N\NC(=O)c1oc2ccccc2c1C)/C(=N/Nc1ccc([N+](=O)[O-])cc1)S(=O)(=O)c1ccccc1,0
7,CC(=N\NC(=O)c1oc2ccccc2c1C)/C(=N/Nc1ccc([N+](=O)[O-])cc1)NO,0
8,C/C=N/NC(=O)c1oc2ccccc2c1C,0

# Test system: Syncephalastrum racemosum
# Assay: Ratio of compound to grisofulvin activity against Syncephalastrum racemosum at 5 mg/ml after 24 to 48 hrs by agar diffusion technique
# Assay type: functional
# Conditions: not given
row,Compound,Ratio
1,Cc1c(C(=O)N/N=C/C=C/c2ccccc2)oc2ccccc12,0
2,CC(=N\NC(=O)c1oc2ccccc2c1C)/C(Cl)=N/Nc1ccc(Br)cc1,0.26
3,Cc1c(C(=O)N/N=C(/C=C/c2ccccc2)C(=N/Nc2ccc([N+](=O)[O-])cc2)\N2CCCCC2)oc2ccccc12,1.1
4,CC(=N\NC(=O)c1oc2ccccc2c1C)/C(=N/Nc1ccccc1)N1CCCCC1,0.84
5,CC(=N\NC(=O)c1oc2ccccc2c1C)/C(Cl)=N/Nc1ccc(C)cc1,0
6,CC(=N\NC(=O)c1oc2ccccc2c1C)/C(=N/Nc1ccc([N+](=O)[O-])cc1)S(=O)(=O)c1ccccc1,0
7,CC(=N\NC(=O)c1oc2ccccc2c1C)/C(=N/Nc1ccc([N+](=O)[O-])cc1)NO,1.05
8,C/C=N/NC(=O)c1oc2ccccc2c1C,0

# Test system: Candida albicans
# Assay: Antifungal activity against Candida albicans at 5 mg/ml after 24 to 48 hrs by agar diffusion technique
# Assay type: functional
# Conditions: read-out: IZ
# Outline: (§1)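 Clinical fungal or yeast isolates were seeded on malt extract agar (pH 5.4). 1 cm holes received 100 of test solution at 5 mg/ml in DMSO, with DMSO control holes and griseofulvin as the standard. Plates sat 1 h at 4 °C, then were incubated at 28 °C. Zone diameters were measured at 24–48 h.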
row,Compound,zone of inhibition at 5000 µg/mL [mm]
1,Cc1c(C(=O)N/N=C/C=C/c2ccccc2)oc2ccccc12,5
2,CC(=N\NC(=O)c1oc2ccccc2c1C)/C(Cl)=N/Nc1ccc(Br)cc1,10
3,Cc1c(C(=O)N/N=C(/C=C/c2ccccc2)C(=N/Nc2ccc([N+](=O)[O-])cc2)\N2CCCCC2)oc2ccccc12,17
4,CC(=N\NC(=O)c1oc2ccccc2c1C)/C(=N/Nc1ccccc1)N1CCCCC1,14
5,CC(=N\NC(=O)c1oc2ccccc2c1C)/C(Cl)=N/Nc1ccc(C)cc1,6
6,CC(=N\NC(=O)c1oc2ccccc2c1C)/C(=N/Nc1ccc([N+](=O)[O-])cc1)S(=O)(=O)c1ccccc1,15
7,CC(=N\NC(=O)c1oc2ccccc2c1C)/C(=N/Nc1ccc([N+](=O)[O-])cc1)NO,9
8,C/C=N/NC(=O)c1oc2ccccc2c1C,8

# Test system: Escherichia coli
# Assay: Antibacterial activity against Escherichia coli at 5 mg/ml after 24 to 48 hrs by agar diffusion technique
# Assay type: functional
# Conditions: read-out: IZ
# Outline: (§2)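 Hole-plate diffusion on nutrient agar (pH 6.2) seeded with clinical bacterial isolates. 1 cm wells were filled with 100 of a 5 mg/ml DMSO solution, with DMSO-only control wells and amoxicilline as the reference. Plates were held at 4 °C for 1 h, then incubated at 37 °C. Inhibition zone diameter was read after 24–48 h.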
row,Compound,zone of inhibition at 5000 µg/mL [mm]
1,Cc1c(C(=O)N/N=C(/C=C/c2ccccc2)C(=N/Nc2ccc([N+](=O)[O-])cc2)\N2CCCCC2)oc2ccccc12,8
2,CC(=N\NC(=O)c1oc2ccccc2c1C)/C(=N/Nc1ccccc1)N1CCCCC1,17
3,CC(=N\NC(=O)c1oc2ccccc2c1C)/C(=N/Nc1ccc([N+](=O)[O-])cc1)S(=O)(=O)c1ccccc1,6
4,C/C=N/NC(=O)c1oc2ccccc2c1C,20

# Test system: Syncephalastrum racemosum
# Assay: Antifungal activity against Syncephalastrum racemosum at 5 mg/ml after 24 to 48 hrs by agar diffusion technique
# Assay type: functional
# Conditions: read-out: IZ
# Outline: as §1
row,Compound,zone of inhibition at 5000 µg/mL [mm]
1,CC(=N\NC(=O)c1oc2ccccc2c1C)/C(Cl)=N/Nc1ccc(Br)cc1,5
2,Cc1c(C(=O)N/N=C(/C=C/c2ccccc2)C(=N/Nc2ccc([N+](=O)[O-])cc2)\N2CCCCC2)oc2ccccc12,21
3,CC(=N\NC(=O)c1oc2ccccc2c1C)/C(=N/Nc1ccccc1)N1CCCCC1,16
4,CC(=N\NC(=O)c1oc2ccccc2c1C)/C(=N/Nc1ccc([N+](=O)[O-])cc1)NO,20

# Test system: Candida albicans
# Assay: Ratio of compound to grisofulvin activity against Candida albicans at 5 mg/ml after 24 to 48 hrs by agar diffusion technique
# Assay type: functional
# Conditions: not given
row,Compound,Ratio
1,Cc1c(C(=O)N/N=C/C=C/c2ccccc2)oc2ccccc12,0.5
2,CC(=N\NC(=O)c1oc2ccccc2c1C)/C(Cl)=N/Nc1ccc(Br)cc1,1
3,Cc1c(C(=O)N/N=C(/C=C/c2ccccc2)C(=N/Nc2ccc([N+](=O)[O-])cc2)\N2CCCCC2)oc2ccccc12,1.7
4,CC(=N\NC(=O)c1oc2ccccc2c1C)/C(=N/Nc1ccccc1)N1CCCCC1,1.4
5,CC(=N\NC(=O)c1oc2ccccc2c1C)/C(Cl)=N/Nc1ccc(C)cc1,0.6
6,CC(=N\NC(=O)c1oc2ccccc2c1C)/C(=N/Nc1ccc([N+](=O)[O-])cc1)S(=O)(=O)c1ccccc1,1.5
7,CC(=N\NC(=O)c1oc2ccccc2c1C)/C(=N/Nc1ccc([N+](=O)[O-])cc1)NO,0.9
8,C/C=N/NC(=O)c1oc2ccccc2c1C,0.8

# Test system: Bacillus subtilis
# Assay: Ratio of compound to amoxicilline activity against Bacillus subtilis at 5 mg/ml after 24 to 48 hrs by agar diffusion technique
# Assay type: functional
# Conditions: not given
row,Compound,Ratio
1,Cc1c(C(=O)N/N=C/C=C/c2ccccc2)oc2ccccc12,0.33
2,CC(=N\NC(=O)c1oc2ccccc2c1C)/C(Cl)=N/Nc1ccc(Br)cc1,0.38
3,Cc1c(C(=O)N/N=C(/C=C/c2ccccc2)C(=N/Nc2ccc([N+](=O)[O-])cc2)\N2CCCCC2)oc2ccccc12,0
4,CC(=N\NC(=O)c1oc2ccccc2c1C)/C(=N/Nc1ccccc1)N1CCCCC1,0
5,CC(=N\NC(=O)c1oc2ccccc2c1C)/C(Cl)=N/Nc1ccc(C)cc1,0.29
6,CC(=N\NC(=O)c1oc2ccccc2c1C)/C(=N/Nc1ccc([N+](=O)[O-])cc1)S(=O)(=O)c1ccccc1,0.42
7,CC(=N\NC(=O)c1oc2ccccc2c1C)/C(=N/Nc1ccc([N+](=O)[O-])cc1)NO,0
8,C/C=N/NC(=O)c1oc2ccccc2c1C,0

# Test system: Aspergillus fumigatus
# Assay: Ratio of compound to grisofulvin activity against Aspergillus fumigatus at 5 mg/ml after 24 to 48 hrs by agar diffusion technique
# Assay type: functional
# Conditions: not given
row,Compound,Ratio
1,Cc1c(C(=O)N/N=C/C=C/c2ccccc2)oc2ccccc12,0
2,CC(=N\NC(=O)c1oc2ccccc2c1C)/C(Cl)=N/Nc1ccc(Br)cc1,0
3,Cc1c(C(=O)N/N=C(/C=C/c2ccccc2)C(=N/Nc2ccc([N+](=O)[O-])cc2)\N2CCCCC2)oc2ccccc12,0
4,CC(=N\NC(=O)c1oc2ccccc2c1C)/C(=N/Nc1ccccc1)N1CCCCC1,1.12
5,CC(=N\NC(=O)c1oc2ccccc2c1C)/C(Cl)=N/Nc1ccc(C)cc1,0
6,CC(=N\NC(=O)c1oc2ccccc2c1C)/C(=N/Nc1ccc([N+](=O)[O-])cc1)S(=O)(=O)c1ccccc1,0
7,CC(=N\NC(=O)c1oc2ccccc2c1C)/C(=N/Nc1ccc([N+](=O)[O-])cc1)NO,0
8,C/C=N/NC(=O)c1oc2ccccc2c1C,0

# Test system: Staphylococcus aureus
# Assay: Antibacterial activity against Staphylococcus aureus at 5 mg/ml after 24 to 48 hrs by agar diffusion technique
# Assay type: functional
# Conditions: read-out: IZ
# Outline: as §2
row,Compound,zone of inhibition at 5000 µg/mL [mm]
1,CC(=N\NC(=O)c1oc2ccccc2c1C)/C(=N/Nc1ccccc1)N1CCCCC1,15
2,CC(=N\NC(=O)c1oc2ccccc2c1C)/C(=N/Nc1ccc([N+](=O)[O-])cc1)S(=O)(=O)c1ccccc1,8
3,C/C=N/NC(=O)c1oc2ccccc2c1C,16

# Test system: Aspergillus fumigatus
# Assay: Antifungal activity against Aspergillus fumigatus at 5 mg/ml after 24 to 48 hrs by agar diffusion technique
# Assay type: functional
# Conditions: read-out: IZ
# Outline: as §1
row,Compound,zone of inhibition at 5000 µg/mL [mm]
1,CC(=N\NC(=O)c1oc2ccccc2c1C)/C(=N/Nc1ccccc1)N1CCCCC1,28

# Test system: Staphylococcus aureus
# Assay: Ratio of compound to amoxicilline activity against Staphylococcus aureus at 5 mg/ml after 24 to 48 hrs by agar diffusion technique
# Assay type: functional
# Conditions: not given
row,Compound,Ratio
1,Cc1c(C(=O)N/N=C/C=C/c2ccccc2)oc2ccccc12,0
2,CC(=N\NC(=O)c1oc2ccccc2c1C)/C(Cl)=N/Nc1ccc(Br)cc1,0
3,Cc1c(C(=O)N/N=C(/C=C/c2ccccc2)C(=N/Nc2ccc([N+](=O)[O-])cc2)\N2CCCCC2)oc2ccccc12,0
4,CC(=N\NC(=O)c1oc2ccccc2c1C)/C(=N/Nc1ccccc1)N1CCCCC1,0.5
5,CC(=N\NC(=O)c1oc2ccccc2c1C)/C(Cl)=N/Nc1ccc(C)cc1,0
6,CC(=N\NC(=O)c1oc2ccccc2c1C)/C(=N/Nc1ccc([N+](=O)[O-])cc1)S(=O)(=O)c1ccccc1,0.27
7,CC(=N\NC(=O)c1oc2ccccc2c1C)/C(=N/Nc1ccc([N+](=O)[O-])cc1)NO,0
8,C/C=N/NC(=O)c1oc2ccccc2c1C,0.53

# Test system: Escherichia coli
# Assay: Ratio of compound to amoxicilline activity against Escherichia coli at 5 mg/ml after 24 to 48 hrs by agar diffusion technique
# Assay type: functional
# Conditions: not given
row,Compound,Ratio
1,Cc1c(C(=O)N/N=C/C=C/c2ccccc2)oc2ccccc12,0
2,CC(=N\NC(=O)c1oc2ccccc2c1C)/C(Cl)=N/Nc1ccc(Br)cc1,0
3,Cc1c(C(=O)N/N=C(/C=C/c2ccccc2)C(=N/Nc2ccc([N+](=O)[O-])cc2)\N2CCCCC2)oc2ccccc12,0.29
4,CC(=N\NC(=O)c1oc2ccccc2c1C)/C(=N/Nc1ccccc1)N1CCCCC1,0.61
5,CC(=N\NC(=O)c1oc2ccccc2c1C)/C(Cl)=N/Nc1ccc(C)cc1,0
6,CC(=N\NC(=O)c1oc2ccccc2c1C)/C(=N/Nc1ccc([N+](=O)[O-])cc1)S(=O)(=O)c1ccccc1,0.21
7,CC(=N\NC(=O)c1oc2ccccc2c1C)/C(=N/Nc1ccc([N+](=O)[O-])cc1)NO,0
8,C/C=N/NC(=O)c1oc2ccccc2c1C,0.71

# Test system: Geotrichum candidum
# Assay: Ratio of compound to grisofulvin activity against Geotrichum candidum at 5 mg/ml after 24 to 48 hrs by agar diffusion technique
# Assay type: functional
# Conditions: not given
row,Compound,Ratio
1,Cc1c(C(=O)N/N=C/C=C/c2ccccc2)oc2ccccc12,0
2,CC(=N\NC(=O)c1oc2ccccc2c1C)/C(Cl)=N/Nc1ccc(Br)cc1,0
3,Cc1c(C(=O)N/N=C(/C=C/c2ccccc2)C(=N/Nc2ccc([N+](=O)[O-])cc2)\N2CCCCC2)oc2ccccc12,0
4,CC(=N\NC(=O)c1oc2ccccc2c1C)/C(=N/Nc1ccccc1)N1CCCCC1,0
5,CC(=N\NC(=O)c1oc2ccccc2c1C)/C(Cl)=N/Nc1ccc(C)cc1,0
6,CC(=N\NC(=O)c1oc2ccccc2c1C)/C(=N/Nc1ccc([N+](=O)[O-])cc1)S(=O)(=O)c1ccccc1,0
7,CC(=N\NC(=O)c1oc2ccccc2c1C)/C(=N/Nc1ccc([N+](=O)[O-])cc1)NO,0
8,C/C=N/NC(=O)c1oc2ccccc2c1C,0

# Test system: Bacillus subtilis
# Assay: Antibacterial activity against Bacillus subtilis at 5 mg/ml after 24 to 48 hrs by agar diffusion technique
# Assay type: functional
# Conditions: read-out: IZ
# Outline: as §2
row,Compound,zone of inhibition at 5000 µg/mL [mm]
1,Cc1c(C(=O)N/N=C/C=C/c2ccccc2)oc2ccccc12,8
2,CC(=N\NC(=O)c1oc2ccccc2c1C)/C(Cl)=N/Nc1ccc(Br)cc1,9
3,CC(=N\NC(=O)c1oc2ccccc2c1C)/C(Cl)=N/Nc1ccc(C)cc1,7
4,CC(=N\NC(=O)c1oc2ccccc2c1C)/C(=N/Nc1ccc([N+](=O)[O-])cc1)S(=O)(=O)c1ccccc1,10
